≈ marks a conversion by molar mass, not a printed value. Calls of active or inactive are those of the source. The calls are words filed in the database; no cut-off is given here.
Experiments:
[1] = Plasma concentration in Clostridium difficile infected golden syrian hamster at 20 mg/kg, po qd administered for 5 days measured at 3 hrs post dose; assay type: ADME, organism-based, Mesocricetus auratus; set-up: dose 20 mg/kg, route oral; conditions: for Cp: in vivo, 3 h, BLD = below limit of detection
Summary of the method: (§1)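 C. difficile-infected hamsters received 20 mg/kg orally (0.6 mL at 3.3 mg/mL) once daily for 5 days. At 1 and 3 h after the fifth dose, 3 animals per time point were sampled: plasma (K2-EDTA, cardiac puncture) and cecal contents. Cecal contents were homogenized in PBS/25% acetonitrile (final 1:25 dilution). Samples were protein-precipitated with acetonitrile containing glyburide internal standard.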

Staphylococcus aureus [2] = test: Antibacterial activity against Staphylococcus aureus A4.018 by broth microdilution method; assay type: functional
[3] = Plasma concentration in Clostridium difficile infected golden syrian hamster at 20 mg/kg, po qd administered for 5 days measured at 1 hr post dose; assay type: ADME, organism-based, Mesocricetus auratus; set-up: dose 20 mg/kg, route oral; conditions: for concentration at 1 h: golden Syrian, plasma; summary of the method: as §1
[4] = Oral bioavailability in Sprague-Dawley rat; assay type: ADME, organism-based; conditions: in vivo
Summary of the method: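 Male Sprague–Dawley rats (220–270 g, N = 2 or 3) were used, including iv dosing. Rats were fasted overnight and for 8 h post-dose. Plasma (K2-EDTA) was protein-precipitated with acetonitrile containing glyburide internal standard and analysed by LC–MS/MS (C18, formic acid water/acetonitrile gradient).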

Enterococcus faecium = test: Antibacterial activity against Enterococcus faecium 7130724 by broth microdilution method; assay type: functional
[5] = Binding affinity to Escherichia coli GDPNP-labelled EF-Tu by surface plasmon resonance analysis
Enterococcus faecalis [6] = test: Antibacterial activity against Enterococcus faecalis NB04025 infected in CD1 mouse assessed as mouse survival up to 5 days; assay type: functional; conditions: NB04025, 120 h
Summary of the method: (§2)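 Female CD1 mice (21–25 g) were infected ip with 1 × 10^8 CFU/mouse, 10–100× the minimal lethal dose. E. faecalis NB04025 was given in 50% rat fecal extract and S. aureus ATCC 49951 in 0.9% NaCl. Compound was given by iv tail-vein bolus at 1 and 5 h post-inoculation, at several dose levels (6 mice/group). ED50 with 95% CI was derived by probit analysis of day-5 survival.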

Staphylococcus aureus [7] = test: Antibacterial activity against Staphylococcus aureus ATCC 49951 infected in CD1 mouse assessed as mouse survival up to 5 days; assay type: functional; conditions: ATCC 49951, 120 h; summary of the method: as §2
[8] = Drug level in Clostridium difficile infected golden syrian hamster cecum at 20 mg/kg, po qd administered for 5 days measured at 3 hrs post dose; assay type: ADME, organism-based, Mesocricetus auratus, Caecum; set-up: dose 20 mg/kg, route oral; conditions: read-out: Drug uptake; summary of the method: as §1
[9] = Drug level in Clostridium difficile infected golden syrian hamster cecum at 20 mg/kg, po qd administered for 5 days measured at 1 hr post dose; assay type: ADME, organism-based, Mesocricetus auratus, Caecum; set-up: dose 20 mg/kg, route oral; conditions: read-out: Drug uptake; summary of the method: as §1
[10] = Antibacterial activity against Clostridium difficile ATCC 43255 infected in golden syrian hamster assessed as survival rate at 0.2 mg/kg, po qd administered days 1 to 5 measured on days 6 to 21; assay type: functional; conditions: Clostridioides difficile
Summary of the method: (§3)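 Golden Syrian hamsters got clindamycin 10 mg/kg sc on day −1. On day 0 they were gavaged with ~7.5 × 10^6 CFU C. difficile ATCC 43255 (0.75 mL). From 24 h post-infection they were dosed orally once daily for up to 5 days (8/dose), in a NaOH/PEG-400/2.5% Cremophor EL solution diluted in pH 7.4 PBS. Vehicle controls were included, and animals were observed twice daily through day 21.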

[11] = system: Clostridium difficile ATCC 43255; test: Antibacterial activity against Clostridium difficile ATCC 43255 infected in golden syrian hamster assessed as decrease in toxin level in cecum after 21 days by ELISA; assay type: functional; conditions: Caecum
Summary of the method: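 In the clindamycin-pretreated, C. difficile-infected hamster model, oral compound was given once daily on days 1–5. Surviving animals were euthanized at study end (day 21). Cecal homogenates were assayed for C. difficile toxins A and B by Tox A/B II ELISA per kit directions.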

[12] = Antibacterial activity against Clostridium difficile ATCC 43255 by broth microdilution method; assay type: functional; conditions: Clostridioides difficile
Summary of the method: (§4)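 Broth microdilution MICs were run per CLSI M07-A8 (2009). The strain panel included C. difficile ATCC 43255, E. faecalis ATCC 29212 and S. pyogenes ATCC BAA-595.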

[13] = Antibacterial activity against Clostridium difficile ATCC 43255 infected in golden syrian hamster assessed as survival rate at 2 mg/kg, po qd administered days 1 to 5 measured on days 6 to 21; assay type: functional; conditions: Clostridioides difficile; summary of the method: as §3
Streptococcus pyogenes = test: Antibacterial activity against Streptococcus pyogenes ATCC BAA-595 by broth microdilution method; assay type: functional; summary of the method: as §4
Escherichia coli = test: Inhibition of protein synthesis in Escherichia coli S30 extract at 2 uM after 75 mins by luciferase based luminescence assay relative to GE2270A; assay type: functional
Enterococcus faecalis [14] = test: Antibacterial activity against Enterococcus faecalis ATCC 29212 by broth microdilution method; assay type: functional; summary of the method: as §4
[15] = Antibacterial activity against Clostridium difficile ATCC 43255 infected in golden syrian hamster assessed as survival rate at 20 mg/kg, po qd administered days 1 to 5 measured on days 6 to 21; assay type: functional; conditions: Clostridioides difficile; summary of the method: as §3
[16] = system: Clostridium difficile ATCC 43255; test: Antibacterial activity against Clostridium difficile ATCC 43255 infected in po dosed golden syrian hamster assessed as survival rate administered qd for days 1 to 5 measured on after 6 to 21 days; assay type: functional, organism-based; summary of the method: as §3

| Compound | MIC (Staphylococcus aureus [2]) | concentration at 1 h [3] | MIC (Enterococcus faecium) | Kd [5] | ED50 (Enterococcus faecalis [6]) | ED50 (Staphylococcus aureus [7]) | concentration at 3 h [8] | concentration at 1 h [9] | survival at 0.2 mg/kg [10] | Activity [11] | MIC [12] | survival at 2 mg/kg [13] | MIC (Streptococcus pyogenes) | inhibition at 2 µM (Escherichia coli) | MIC (Enterococcus faecalis [14]) | survival at 20 mg/kg [15] | Cp [1] | further results |
| --- | --- | --- | --- | --- | --- | --- | --- | --- | --- | --- | --- | --- | --- | --- | --- | --- | --- | --- |
| CNC(=O)C[C@@H]1NC(=O)c2csc(n2)-c2ccc(-c3nc(N(CCCCC(=O)O)C(=O)O[C@H]4CC[C@H](C(=O)O)CC4)cs3)nc2-c2csc(n2)-c2csc(n2)[C@H]([C@@H](O)c2ccccc2)NC(=O)CNC(=O)c2nc(sc2COC)[C@H](C(C)C)NC(=O)c2nc1sc2C [LFF-571] | 0.125 µg/mL (≈ 0.0915 µM) | 0.0448 µM | < 0.06 µg/mL | 6 nM | 2.2 mg/kg | 6.9 mg/kg | 208 µM | 61 µM | 0% | Active | 0.03 µg/mL (≈ 0.022 µM) | 100% | 1 µg/mL (≈ 0.732 µM) | 67% | < 0.06 µg/mL | 100% |  | concentration at 3 h ([1]; golden Syrian, plasma): 0.0052 µM; bioavailability [4]: < 0.1% |
| CNC(=O)C[C@@H]1NC(=O)c2csc(n2)-c2ccc(-c3nc(N(CCCCCC(=O)O)C(=O)O[C@H]4CC[C@H](C(=O)O)CC4)cs3)nc2-c2csc(n2)-c2csc(n2)[C@H]([C@@H](O)c2ccccc2)NC(=O)CNC(=O)c2nc(sc2COC)[C@H](C(C)C)NC(=O)c2nc1sc2C | 0.125 µg/mL (≈ 0.0905 µM) |  | < 0.06 µg/mL | 6 nM | 0.8 mg/kg | 9.6 mg/kg |  |  |  |  | 0.06 µg/mL (≈ 0.0435 µM) |  | 1 µg/mL (≈ 0.724 µM) | 67% | < 0.06 µg/mL |  |  |  |
| CNC(=O)C[C@@H]1NC(=O)c2csc(n2)-c2ccc(-c3nc(N(CCCC(=O)O)C(=O)O[C@H]4CC[C@H](C(=O)O)CC4)cs3)nc2-c2csc(n2)-c2csc(n2)[C@H]([C@@H](O)c2ccccc2)NC(=O)CNC(=O)c2nc(sc2COC)[C@H](C(C)C)NC(=O)c2nc1sc2C | 0.25 µg/mL (≈ 0.185 µM) |  | 0.06 µg/mL (≈ 0.0444 µM) |  | 2.2 mg/kg | 2.6 mg/kg |  |  |  |  | 0.06 µg/mL (≈ 0.0444 µM) |  | 1 µg/mL (≈ 0.739 µM) | 67% | < 0.06 µg/mL |  |  |  |
| CNC(=O)C[C@@H]1NC(=O)c2csc(n2)-c2ccc(-c3nc(N(CCCC(=O)O)C(=O)OCCCC(=O)O)cs3)nc2-c2csc(n2)-c2csc(n2)[C@H]([C@@H](O)c2ccccc2)NC(=O)CNC(=O)c2nc(sc2COC)[C@H](C(C)C)NC(=O)c2nc1sc2C | 1 µg/mL (≈ 0.762 µM) | 0.0639 µM | 0.5 µg/mL (≈ 0.381 µM) | 8 nM | 11 mg/kg | 11 mg/kg | 72 µM | 129 µM | 0% | Active | 0.03 µg/mL (≈ 0.0229 µM) | 100% | 2 µg/mL (≈ 1.52 µM) |  | 0.5 µg/mL (≈ 0.381 µM) | 100% | BLD |  |
| CNC(=O)C[C@@H]1NC(=O)c2csc(n2)-c2ccc(-c3nc(N(CCCCCCC(=O)O)C(=O)O[C@H]4CC[C@H](C(=O)O)CC4)cs3)nc2-c2csc(n2)-c2csc(n2)[C@H]([C@@H](O)c2ccccc2)NC(=O)CNC(=O)c2nc(sc2COC)[C@H](C(C)C)NC(=O)c2nc1sc2C | 0.25 µg/mL (≈ 0.179 µM) |  | 0.125 µg/mL (≈ 0.0896 µM) |  | 1 mg/kg | 6.6 mg/kg |  |  |  |  | 0.06 µg/mL (≈ 0.043 µM) |  | 2 µg/mL (≈ 1.43 µM) | 67% | < 0.06 µg/mL |  |  |  |
| CNC(=O)C[C@@H]1NC(=O)c2csc(n2)-c2ccc(-c3nc(NC(=O)[C@H]4CC[C@H](C(=O)O)CC4)cs3)nc2-c2csc(n2)-c2csc(n2)[C@H]([C@@H](O)c2ccccc2)NC(=O)CNC(=O)c2nc(sc2COC)[C@H](C(C)C)NC(=O)c2nc1sc2C | 0.125 µg/mL (≈ 0.1 µM) |  | 0.06 µg/mL (≈ 0.048 µM) | 43 nM | 0.6 mg/kg | 5.2 mg/kg | 39 µM | 18 µM | 0% | Active | 0.06 µg/mL (≈ 0.048 µM) | 62.5% | 4 µg/mL (≈ 3.2 µM) | 30% | 0.06 µg/mL (≈ 0.048 µM) | 100% | BLD | Cp ([3]; in vivo, 1 h, BLD = below limit of detection): BLD; Survival [16]: Dose-dependent effect |
